According to ChEMBL document CHEMBL1153857, “1,4-Diazepanes derived from (S)-serine--homopiperazines with improved sigma(1) (sigma) receptor affinity and selectivity” (Eur J Med Chem, 2009):

Experiments:
[1] = target: Sigma non-opioid intracellular receptor 1 (Cavia porcellus, UniProt Q60492); test: Displacement of [3H](+)-pentazocine from sigma 1 receptor in guinea pig brain membrane by liquid scintillation analyzer; assay type: cell membranes
Method in brief: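 Guinea pig brain membranes (about […] protein) incubated with 3 nM [3H]-pentazocine and at least 6 test concentrations in 50 mM Tris-HCl pH 7.4, 120 min at 37 °C. Filtration through PEI-presoaked GF/B filters, four cold-buffer washes, scintillation counting. Non-specific binding with excess haloperidol. Triplicates; IC50 by non-linear regression, Ki reported.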

[2] = Displacement of [3H]ditolylguanidine from sigma 2 receptor in rat liver membrane by liquid scintillation analyzer; assay type: cell membranes
Method in brief: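 Rat liver membranes (about […] protein) incubated with 3 nM [3H]-ditolylguanidine plus 100 nM (+)-pentazocine to mask sigma1 sites, with at least 6 test concentrations, in 50 mM Tris-HCl pH 8.0, 120 min at 25 °C. Stopped with ice-cold 10 mM Tris pH 8.0, filtered on PEI-soaked GF/B, washed three times, scintillation counted. […] Triplicates; Ki reported.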

[3] = Selectivity for sigma 1 receptor in guinea pig brain membrane over sigma 2 receptor in rat liver membrane; assay type: cell membranes
[4] = target: Mu-type opioid receptor (Homo sapiens, UniProt P35372); test: Displacement of radioligand from mu opioid receptor
Sequence of Mu-type opioid receptor (P35372 whole entry): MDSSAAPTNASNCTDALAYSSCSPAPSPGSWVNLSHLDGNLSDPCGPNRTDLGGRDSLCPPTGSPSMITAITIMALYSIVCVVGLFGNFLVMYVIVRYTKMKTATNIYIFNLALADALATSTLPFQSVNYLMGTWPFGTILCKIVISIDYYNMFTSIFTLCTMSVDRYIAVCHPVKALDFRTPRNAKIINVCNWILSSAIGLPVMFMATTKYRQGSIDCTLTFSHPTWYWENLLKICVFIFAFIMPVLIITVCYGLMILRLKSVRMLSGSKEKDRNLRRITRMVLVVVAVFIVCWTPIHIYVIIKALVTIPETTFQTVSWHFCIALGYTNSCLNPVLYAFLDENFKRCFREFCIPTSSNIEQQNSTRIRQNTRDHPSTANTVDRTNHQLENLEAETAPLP
Method in brief: (§1)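 Competition binding, first screened at two test concentrations. Exact Ki determined only when binding inhibition at the higher concentration was considerable.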

[5] = Displacement of radioligand from phencyclidine binding site of NMDA receptor; method in brief: as §1
[6] = target: Kappa-type opioid receptor (Homo sapiens, UniProt P41145); test: Displacement of [3H]U-69593 from kappa opioid receptor; method in brief: as §1
Sequence of Kappa-type opioid receptor (P41145 whole entry): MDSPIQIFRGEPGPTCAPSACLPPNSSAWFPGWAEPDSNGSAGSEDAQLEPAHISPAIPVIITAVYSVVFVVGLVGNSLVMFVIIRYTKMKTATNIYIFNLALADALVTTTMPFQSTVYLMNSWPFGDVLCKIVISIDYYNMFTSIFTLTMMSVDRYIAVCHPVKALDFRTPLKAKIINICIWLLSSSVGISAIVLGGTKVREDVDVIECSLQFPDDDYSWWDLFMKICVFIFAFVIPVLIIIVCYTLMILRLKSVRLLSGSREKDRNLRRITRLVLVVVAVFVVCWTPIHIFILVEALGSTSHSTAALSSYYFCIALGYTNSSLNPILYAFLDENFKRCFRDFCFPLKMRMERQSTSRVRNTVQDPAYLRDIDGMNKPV

Sequence of Sigma non-opioid intracellular receptor 1 (Q60492 whole entry): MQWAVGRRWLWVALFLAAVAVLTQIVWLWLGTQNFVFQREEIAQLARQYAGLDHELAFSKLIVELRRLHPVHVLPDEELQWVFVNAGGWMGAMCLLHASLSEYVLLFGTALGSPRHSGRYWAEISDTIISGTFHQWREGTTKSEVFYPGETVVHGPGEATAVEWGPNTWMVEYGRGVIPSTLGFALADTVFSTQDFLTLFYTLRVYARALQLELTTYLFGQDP

| SMILES | Ki [1] | Ki [2] | Ratio Ki [3] | IC50 [4] | IC50 [5] | IC50 [6] |
| --- | --- | --- | --- | --- | --- | --- |
| COC(CN1CCN(Cc2ccccc2)[C@@H](CO)C1)OC | > 10 µM | > 10 µM |  |  |  |  |
| OC[C@H]1CN(Cc2ccccc2)CCN1Cc1ccccc1 | 0.038 µM | 0.177 µM | 5 |  |  |  |
| COC(CN1CCCN(Cc2ccccc2)[C@@H](CO)C1)OC | 0.32 µM | 9.01 µM | 28 | > 10 µM | > 10 µM | > 10 µM |
| OC[C@H]1CN(Cc2ccccc2)CCCN1Cc1ccccc1 | 0.0074 µM | 0.374 µM | 53 | > 10 µM | > 10 µM | > 10 µM |
